The target of assay [1] is T1, Protein mono-ADP-ribosyltransferase PARP8 (Homo sapiens) (UniProt Q8N3A8).
T1 sequence (whole entry): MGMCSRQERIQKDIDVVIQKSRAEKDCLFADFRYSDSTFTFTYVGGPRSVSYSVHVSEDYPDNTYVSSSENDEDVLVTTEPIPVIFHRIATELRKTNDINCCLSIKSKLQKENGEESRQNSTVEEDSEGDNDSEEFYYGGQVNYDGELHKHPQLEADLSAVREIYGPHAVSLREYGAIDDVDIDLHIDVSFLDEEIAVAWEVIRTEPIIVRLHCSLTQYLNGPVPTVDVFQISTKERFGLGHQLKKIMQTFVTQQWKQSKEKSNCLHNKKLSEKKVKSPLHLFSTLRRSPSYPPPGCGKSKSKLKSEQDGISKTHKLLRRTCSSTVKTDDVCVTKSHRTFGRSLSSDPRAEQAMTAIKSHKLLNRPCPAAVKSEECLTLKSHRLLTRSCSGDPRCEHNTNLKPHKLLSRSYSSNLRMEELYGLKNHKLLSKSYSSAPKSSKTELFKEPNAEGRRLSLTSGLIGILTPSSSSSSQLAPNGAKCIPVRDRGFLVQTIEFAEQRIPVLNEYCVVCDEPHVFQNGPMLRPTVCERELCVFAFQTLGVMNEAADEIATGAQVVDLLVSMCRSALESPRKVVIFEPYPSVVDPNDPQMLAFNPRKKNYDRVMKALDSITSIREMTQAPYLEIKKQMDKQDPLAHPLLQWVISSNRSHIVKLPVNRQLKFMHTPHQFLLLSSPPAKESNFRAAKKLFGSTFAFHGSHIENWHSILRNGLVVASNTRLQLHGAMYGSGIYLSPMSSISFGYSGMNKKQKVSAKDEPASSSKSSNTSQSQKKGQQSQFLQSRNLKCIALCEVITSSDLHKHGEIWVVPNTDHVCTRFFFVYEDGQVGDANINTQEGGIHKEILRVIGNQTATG
Nature of the assay: Inhibition of human recombinant PARP8 at 10 uM incubated for 1 hr using NAD+, biotinylated NAD+ and activated DNA by luminescence based assay. A digest of the protocol:
(§1)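 Recombinant PARP enzyme reactions were run in duplicate for 1 h at rt on histone-coated plates in Tris·HCl pH 8.0 buffer with NAD+, biotinylated NAD+ and activated DNA. Detection used streptavidin-HRP for 30 min at rt, then a chemiluminescent developer. % inhibition = 100 − % activity, scaled between the no-compound (100%) and no-enzyme (0%) signals.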

In assay [2] the target is T2, Protein mono-ADP-ribosyltransferase PARP12 (Homo sapiens) (UniProt Q9H0J9).
T2 sequence (whole entry): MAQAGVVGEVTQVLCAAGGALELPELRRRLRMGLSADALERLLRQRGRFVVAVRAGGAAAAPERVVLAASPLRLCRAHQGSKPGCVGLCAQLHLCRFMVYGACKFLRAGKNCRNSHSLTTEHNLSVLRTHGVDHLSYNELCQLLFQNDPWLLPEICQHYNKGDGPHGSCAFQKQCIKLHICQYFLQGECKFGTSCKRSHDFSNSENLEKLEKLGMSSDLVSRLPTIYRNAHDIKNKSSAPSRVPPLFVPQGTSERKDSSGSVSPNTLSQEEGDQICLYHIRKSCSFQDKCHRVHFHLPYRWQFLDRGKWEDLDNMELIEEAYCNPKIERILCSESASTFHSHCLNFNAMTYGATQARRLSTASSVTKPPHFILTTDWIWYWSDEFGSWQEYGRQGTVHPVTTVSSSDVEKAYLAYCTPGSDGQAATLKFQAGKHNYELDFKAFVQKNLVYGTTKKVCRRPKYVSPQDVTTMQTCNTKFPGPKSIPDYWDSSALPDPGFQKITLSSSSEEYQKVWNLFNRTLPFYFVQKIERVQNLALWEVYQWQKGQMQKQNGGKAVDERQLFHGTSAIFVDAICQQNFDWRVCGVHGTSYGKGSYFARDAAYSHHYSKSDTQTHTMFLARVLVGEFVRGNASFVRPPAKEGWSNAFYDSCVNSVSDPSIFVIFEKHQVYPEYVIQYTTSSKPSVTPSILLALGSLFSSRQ
As to the kind of experiment: Inhibition of human recombinant PARP12 at 10 uM incubated for 1 hr using NAD+, biotinylated NAD+ and activated DNA by luminescence based assay. A digest of the protocol:
as §1

In assay [3] the target is T3, Protein mono-ADP-ribosyltransferase PARP11 (Homo sapiens) (UniProt Q9NR21).
T3 sequence (whole entry): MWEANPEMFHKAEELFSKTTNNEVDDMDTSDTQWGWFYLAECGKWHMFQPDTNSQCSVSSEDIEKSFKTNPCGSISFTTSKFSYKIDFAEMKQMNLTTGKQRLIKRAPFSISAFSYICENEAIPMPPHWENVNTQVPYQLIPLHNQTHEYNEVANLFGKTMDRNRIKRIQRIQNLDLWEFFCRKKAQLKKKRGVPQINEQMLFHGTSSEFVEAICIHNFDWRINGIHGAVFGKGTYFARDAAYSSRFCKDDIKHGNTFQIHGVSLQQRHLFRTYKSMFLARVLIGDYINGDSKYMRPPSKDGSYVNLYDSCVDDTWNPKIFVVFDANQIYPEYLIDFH
Nature of the assay: Inhibition of human recombinant PARP11 at 10 uM incubated for 1 hr using NAD+, biotinylated NAD+ and activated DNA by luminescence based assay. A digest of the protocol: as §1

The values that follow come from ChEMBL document CHEMBL3351316, “Scaffold hopping approach on the route to selective tankyrase inhibitors” (Eur J Med Chem, 2014).

With `CC(C)(C)c1ccc(-c2nc3c(sc4ccccc43)c(=O)[nH]2)cc1`, the inhibition (commonly the drop in the measured response relative to a control, in per cent) in assay [1] was 3%; in assay [2], 14%; in assay [3] it was 10%.
